Here are results for 47 molecules from ChEMBL document CHEMBL1641440, “Virtual screening based identification of novel small-molecule inhibitors targeted to the HIV-1 capsid” (Bioorg Med Chem, 2011).

Active and inactive are the calls of the source. The calls are words filed in the database; no cut-off is given here.

What is called CC50 is the concentration giving 50% cytotoxicity. What is called IC50 is the concentration at which inhibition is half-maximal.

One series relates to MT2. The experiment in a line: Cytotoxicity against human MT2 cells after 4 days by XTT assay. The class given is cell-based. Conditions: mt2, 96 h. In a few lines:
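XTT assay run in parallel with the MT-2 antiviral assay, with medium in place of virus. Graded compound added to an equal volume of MT-2 cells (1 × 10^5 cells/mL), 37 °C for 4 days. Formazan read at 450 nm (reference 620 nm) 4 h after XTT addition; CC50 = concentration giving 50% cytotoxicity.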

The test system of series [1] is Human immunodeficiency virus 1. As to the kind of experiment: Antiviral activity against HIV1 3B infected in human MT2 cells assessed as inhibition of viral p24 antigen production after 4 days by ELISA. The class given is functional, organism-based. Conditions: Human immunodeficiency virus 1, 3B, MT2, 96 h. In a few lines:
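MT-2 cells (1 × 10^4) infected with HIV-1 IIIB at 100 TCID50 (0.01 MOI) in RPMI 1640/10% FBS with graded inhibitor concentrations overnight; medium then replaced with fresh medium containing freshly prepared compound. On day 4 supernatant mixed 1:1 with 5% Triton X-100 and p24 measured by ELISA; IC50 = concentration giving 50% reduction in p24 production. Mean ± SD.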
A general note: An ELISA detects its analyte on a solid surface through an enzyme-linked reagent.

For series [2], the system named is Human immunodeficiency virus 1. Conditions: 3B, MT2, 1 ug/mL.

Consider `Cc1ccc2[nH]c(=O)c(CN(Cc3ccccc3)C(=O)c3ccco3)cc2c1`, for which the half-maximal cytotoxic concentration (CC50) in the series on MT2 is greater than 67.1 µM. Moreover, the half-maximal inhibitory concentration (IC50) in series [1] came to 3.09 µM.

For the molecule `c1cc(CN2CCCNCCNCCCNCC2)ccc1CN1CCCNCCNCCCNCC1`, the inhibition entry in series [2] was “Active”.

For `Cc1ccc2[nH]c(=O)c(CN(Cc3ccco3)C(=O)c3ccc(F)cc3)cc2c1`, the IC50 in series [1] was greater than 25.6 µM.

For the molecule `Cc1ccc(C(=O)N(Cc2ccco2)Cc2cc3ccc(C)cc3[nH]c2=O)cc1`, in series [1], the half-maximal inhibitory concentration (IC50) was greater than 16.2 µM.

The molecule `Cc1cccc2cc(CN(Cc3ccccc3)C(=O)c3cccc(Cl)c3)c(=O)[nH]c12` yielded a half-maximal cytotoxic concentration (CC50) with MT2 greater than 60 µM. Moreover, the 50% inhibitory concentration (IC50) in series [1] came to 3.59 µM.

`COc1ccc2[nH]c(=O)c(CN(Cc3cccs3)C(=O)c3cccc(C)c3)cc2c1`: it took 25 µM to reach half-maximal cytotoxicity in the series with MT2 (CC50). For the same molecule, the IC50 in series [1] was 7.9 µM.

For the molecule `CCc1ccc2[nH]c(=O)c(CN(Cc3ccco3)C(=O)c3ccccc3)cc2c1`, the IC50 in series [1] was greater than 13.9 µM.

For the molecule `Cc1ccc2[nH]c(=O)c(CN(Cc3ccco3)C(=O)c3ccc(N(C)C)cc3)cc2c1`, the IC50 in series [1] was greater than 24.1 µM.

As to `COc1ccc2[nH]c(=O)c(CN(Cc3cccs3)C(=O)C3CCCCC3)cc2c1`, in the series on MT2, the 50% cytotoxic concentration (CC50) was greater than 48 µM. In series [1], the 50% inhibitory concentration (IC50) turned out to be 6.1 µM.

In turn, `Cc1ccc2[nH]c(=O)c(CN(Cc3ccco3)C(=O)c3ccc(Cl)c(Cl)c3)cc2c1` registered a CC50 in the series with MT2 of 70.7 µM. Besides, the half-inhibitory concentration (IC50) in series [1] was found to be 9.2 µM.

In the series with MT2, `Cc1ccc2[nH]c(=O)c(CN(Cc3ccc(Cl)cc3)C(=O)c3cn4cccc(C)c4n3)cc2c1` returned a half-maximal cytotoxic concentration (CC50) of 44.5 µM. Also, the IC50 in series [1] worked out at 9.27 µM.

In the case of `COc1ccc2[nH]c(=O)c(CN(Cc3ccco3)C(=O)c3ccc(Br)cc3)cc2c1`, the half-inhibitory concentration (IC50) in series [1] is greater than 13 µM.

Regarding `Cc1ccc(C(=O)N(Cc2ccco2)Cc2cc3cccc(C)c3[nH]c2=O)cc1`, the midpoint of cytotoxicity with MT2, the CC50, lay at 9.2 µM. Moreover, in series [1], the half-maximal inhibitory concentration (IC50) amounted to 2.67 µM.

The molecule `Cc1ccc2[nH]c(=O)c(CN(Cc3ccco3)C(=O)c3ccc(Br)cc3)cc2c1` gave a CC50 in the series with MT2 greater than 55.4 µM. Besides, the IC50 in series [1] worked out at 2.16 µM.

On to `Cc1ccc2[nH]c(=O)c(CN(Cc3ccco3)C(=O)C(F)(F)F)cc2c1`, for which the IC50 in series [1] was greater than 27.5 µM.

On to `Cc1ccc2[nH]c(=O)c(CN(Cc3ccco3)C(=O)c3ccc(C#N)cc3)cc2c1`, for which the IC50 in series [1] is greater than 25.2 µM.

Turning to `Cc1ccc2cc(CN(Cc3ccco3)C(=O)c3ccccc3)c(=O)[nH]c2c1`, the half-maximal inhibitory concentration (IC50) in series [1] was greater than 16.8 µM.

The molecule `Cc1ccccc1C(=O)N(Cc1ccco1)Cc1cc2cccc(C)c2[nH]c1=O` returned a 50% cytotoxic concentration (CC50) with MT2 greater than 64.7 µM. Also, in series [1], the half-inhibitory concentration (IC50) is 4.23 µM.

`Cc1ccc2[nH]c(=O)c(CN(Cc3ccco3)C(=O)c3ccc(F)c(Cl)c3)cc2c1` displayed a cytotoxic concentration (CC50) in the series on MT2 greater than 23.5 µM. The IC50 in series [1] came out at 8.2 µM.

In the case of `Cc1ccc2[nH]c(=O)c(CN(Cc3ccco3)C(=O)c3ccc(S(N)(=O)=O)cc3)cc2c1`, the IC50 in series [1] was greater than 22.1 µM.

`Cc1ccc2[nH]c(=O)c(CN(Cc3cccs3)C(=O)C3CCCCC3)cc2c1`: the cytotoxic concentration (CC50) in the series on MT2 is greater than 63.4 µM. The IC50 in series [1] is 11.7 µM.

In the series with MT2, `Cc1cccc2cc(CN(Cc3ccco3)C(=O)c3ccccc3)c(=O)[nH]c12` had a half-maximal cytotoxic concentration (CC50) greater than 67.1 µM. The IC50 in series [1] turned out to be 4.02 µM.

With `Cc1ccc2[nH]c(=O)c(CN(Cc3ccco3)C(=O)c3cccnc3)cc2c1`, the 50% inhibitory concentration (IC50) in series [1] is greater than 16.7 µM.

Consider `Cc1ccc2[nH]c(=O)c(CN(Cc3ccco3)C(=O)CN3CCN(C)CC3)cc2c1`, for which the half-inhibitory concentration (IC50) in series [1] is greater than 24.5 µM.

With `CCOc1ccc(C(=O)N(Cc2cccs2)Cc2cc3cc(C)ccc3[nH]c2=O)cc1`, the CC50 with MT2 worked out at 12.7 µM. In series [1], the IC50 amounted to 5 µM.

In the case of `COc1ccc(C(=O)N(Cc2ccco2)Cc2cc3cc(C)ccc3[nH]c2=O)cn1`, the half-inhibitory concentration (IC50) in series [1] is greater than 24.8 µM.

Consider `CCc1ccc2[nH]c(=O)c(CN(Cc3ccco3)C(=O)c3cccs3)cc2c1`, for which the CC50 with MT2 was greater than 127 µM. The IC50 in series [1] worked out at 12.3 µM.

As to `Cc1cc(=O)n2c3ccccc3n(C[C@H](O)CN3CCOCC3)c2c1C#N`, in the series on MT2, the CC50 is greater than 34.1 µM. Further, the concentration for half-maximal inhibition (IC50) in series [1] is 30 µM.

Consider `Cc1cccc2cc(CN(Cc3ccco3)C(=O)c3ccccc3F)c(=O)[nH]c12`, for which, in the series on MT2, the half-maximal cytotoxic concentration (CC50) was greater than 64 µM. For the same molecule, in series [1], the IC50 is 7.25 µM.

Turning to `Cc1ccc2[nH]c(=O)c(CN(Cc3ccco3)C(=O)c3ccccc3)cc2c1`, the 50% cytotoxic concentration (CC50) in the series on MT2 was greater than 67.1 µM. Also, the IC50 in series [1] stood at 9.28 µM.

As for `Cc1ccc(CN(Cc2cc3cc(C)ccc3[nH]c2=O)C(=O)c2ccco2)cc1`, in the series on MT2, the 50% cytotoxic concentration (CC50) is greater than 19.8 µM. Besides, the 50% inhibitory concentration (IC50) in series [1] is 6.4 µM.

Consider `COc1ccc2[nH]c(=O)c(CN(Cc3ccco3)C(=O)c3ccc(C)cc3)cc2c1`, for which the 50% cytotoxic concentration (CC50) in the series with MT2 is greater than 31 µM. For the same molecule, in series [1], the IC50 was determined as 7.87 µM.

As for `Cc1ccc2[nH]c(=O)c(CN(Cc3ccco3)C(=O)c3cnn(C)c3)cc2c1`, the concentration for half-maximal inhibition (IC50) in series [1] was greater than 26.6 µM.

For `Cc1ccc2[nH]c(=O)c(CN(Cc3cccs3)C(=O)c3cccs3)cc2c1`, in the series with MT2, the CC50 was greater than 64 µM. For the same molecule, in series [1], the IC50 was determined as 11.8 µM.

Consider `COc1ccc2nc(O)c(CN(Cc3ccco3)C(=O)c3ccccc3)cc2c1`, for which the IC50 in series [1] was greater than 25.7 µM.

Take `Cc1ccc2[nH]c(=O)c(CN(Cc3ccco3)C(=O)c3ccc(O)c(Cl)c3)cc2c1`: the concentration for half-maximal inhibition (IC50) in series [1] was greater than 23.6 µM.

Take `Cc1ccc2[nH]c(=O)c(CN(Cc3cccs3)C(=O)c3ccccc3)cc2c1`: in series [1], the IC50 is greater than 12.9 µM.

`Cc1cccc2cc(CN(Cc3ccco3)C(=O)c3cccs3)c(O)nc12`: the 50% cytotoxic concentration (CC50) with MT2 was greater than 66.1 µM. Besides, the 50% inhibitory concentration (IC50) in series [1] is greater than 16.5 µM.

In the series on MT2, `Cc1ccc2[nH]c(=O)c(CN(Cc3ccco3)C(=O)c3ccc(F)c(F)c3)cc2c1` yielded a CC50 greater than 24.5 µM. Besides, in series [1], the IC50 came out at 4.7 µM.

Take `Cc1ccc2[nH]c(=O)c(CN(Cc3ccco3)C(=O)c3ccc(Cl)c(O)c3)cc2c1`: the IC50 in series [1] was greater than 23.6 µM.

`COc1ccc(C(=O)N(Cc2ccco2)Cc2cc3ccc(C)cc3[nH]c2=O)cc1`: in series [1], the IC50 was greater than 15 µM.

On to `Cc1ccc2[nH]c(=O)c(CN(Cc3ccco3)C(=O)c3cc(Cl)c(O)c(Cl)c3)cc2c1`, for which the 50% inhibitory concentration (IC50) in series [1] was greater than 21.9 µM.

Turning to `Cc1ccc2[nH]c(=O)c(CN(Cc3ccco3)C(=O)c3ccc(Cl)c(N4CCCCC4)c3)cc2c1`, the CC50 in the series on MT2 was greater than 20.4 µM. Besides, the IC50 in series [1] worked out at 7.1 µM.

On to `Cc1ccc2cc(CN(Cc3ccco3)C(=O)c3ccc(C(C)(C)C)cc3)c(=O)[nH]c2c1`, for which the IC50 in series [1] is greater than 14.6 µM.

In the series with MT2, `Cc1ccc2[nH]c(=O)c(CN(Cc3ccc4c(c3)OCO4)C(=O)c3ccccc3)cc2c1` showed a cytotoxic concentration (CC50) greater than 117 µM. Besides, in series [1], the concentration for half-maximal inhibition (IC50) came to 5.8 µM.

For `Cc1ccc2[nH]c(=O)c(CN(CC3CCCO3)C(=O)c3ccc(Cl)cc3)cc2c1` (configuration not stated), in series [1], the IC50 was greater than 38.9 µM.

`Cc1ccc2cc(CN(Cc3ccco3)C(=O)c3cccc(F)c3)c(=O)[nH]c2c1`: the 50% cytotoxic concentration (CC50) with MT2 was greater than 51.2 µM. In series [1], the IC50 stood at 12.4 µM.
